Activity calls are given as the source filed them. The rule behind the calls is not given here.
Tests used:
Details in all cases: dose microM <=1
[1] = molecular target: Bromodomain-containing protein 2 (Homo sapiens) (UniProt P25440); assay: Binding affinity to human BRD2 bromodomain 1 assessed as dissociation constant up to 1 uM by BROMOscan assay
How it was run: (§1)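 BROMOscan competition binding panel of 12 phylogenetically diverse bromodomains, including the CREBBP and EP300 bromodomains.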

[2] = molecular target: T1, Bromodomain-containing protein 9 (Homo sapiens) (UniProt Q9H8M2); assay: Binding affinity to human BRD9 assessed as dissociation constant up to 1 uM by BROMOscan assay; how it was run: as §1
T1 sequence (whole entry): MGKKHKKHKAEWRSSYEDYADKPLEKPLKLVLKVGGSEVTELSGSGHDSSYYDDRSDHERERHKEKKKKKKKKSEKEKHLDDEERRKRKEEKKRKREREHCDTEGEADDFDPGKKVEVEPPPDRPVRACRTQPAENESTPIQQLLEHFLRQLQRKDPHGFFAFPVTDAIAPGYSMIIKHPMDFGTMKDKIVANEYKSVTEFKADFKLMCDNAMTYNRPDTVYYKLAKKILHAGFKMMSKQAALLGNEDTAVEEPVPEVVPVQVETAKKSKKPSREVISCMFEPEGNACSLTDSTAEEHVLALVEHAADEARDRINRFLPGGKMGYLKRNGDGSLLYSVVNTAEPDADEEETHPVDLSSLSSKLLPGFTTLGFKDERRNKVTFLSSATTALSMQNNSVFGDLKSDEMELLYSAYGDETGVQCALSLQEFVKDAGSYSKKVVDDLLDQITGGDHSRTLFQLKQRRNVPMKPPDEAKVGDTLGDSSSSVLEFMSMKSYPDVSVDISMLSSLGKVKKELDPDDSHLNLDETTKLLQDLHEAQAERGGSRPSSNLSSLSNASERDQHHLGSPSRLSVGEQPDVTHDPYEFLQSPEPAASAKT

[3] = molecular target: T2, Bromodomain-containing protein 7 (Homo sapiens) (UniProt Q9NPI1); assay: Binding affinity to human BRD7 assessed as dissociation constant up to 1 uM by BROMOscan assay; how it was run: as §1
T2 sequence (whole entry): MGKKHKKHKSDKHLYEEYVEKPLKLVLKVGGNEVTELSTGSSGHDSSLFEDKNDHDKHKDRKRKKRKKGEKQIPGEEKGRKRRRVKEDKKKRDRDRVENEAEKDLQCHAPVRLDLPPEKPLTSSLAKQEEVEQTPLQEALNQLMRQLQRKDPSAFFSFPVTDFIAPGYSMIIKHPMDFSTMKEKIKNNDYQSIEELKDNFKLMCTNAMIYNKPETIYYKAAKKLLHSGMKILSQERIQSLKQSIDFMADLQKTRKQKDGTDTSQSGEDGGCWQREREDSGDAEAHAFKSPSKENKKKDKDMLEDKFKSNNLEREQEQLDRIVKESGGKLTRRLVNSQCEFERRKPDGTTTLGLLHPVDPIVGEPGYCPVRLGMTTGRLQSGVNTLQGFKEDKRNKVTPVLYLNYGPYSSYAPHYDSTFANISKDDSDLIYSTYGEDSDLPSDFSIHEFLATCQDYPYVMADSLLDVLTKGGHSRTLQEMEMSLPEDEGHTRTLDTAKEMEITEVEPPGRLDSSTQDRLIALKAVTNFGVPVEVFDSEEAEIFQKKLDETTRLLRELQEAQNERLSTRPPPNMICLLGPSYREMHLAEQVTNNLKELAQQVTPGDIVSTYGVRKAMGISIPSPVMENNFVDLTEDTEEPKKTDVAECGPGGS

Peregrin (Homo sapiens) = molecular target: T3, Peregrin (Homo sapiens) (UniProt P55201); assay: Binding affinity to human BRPF1 assessed as dissociation constant up to 1 uM by BROMOscan assay; how it was run: as §1
T3 sequence (whole entry): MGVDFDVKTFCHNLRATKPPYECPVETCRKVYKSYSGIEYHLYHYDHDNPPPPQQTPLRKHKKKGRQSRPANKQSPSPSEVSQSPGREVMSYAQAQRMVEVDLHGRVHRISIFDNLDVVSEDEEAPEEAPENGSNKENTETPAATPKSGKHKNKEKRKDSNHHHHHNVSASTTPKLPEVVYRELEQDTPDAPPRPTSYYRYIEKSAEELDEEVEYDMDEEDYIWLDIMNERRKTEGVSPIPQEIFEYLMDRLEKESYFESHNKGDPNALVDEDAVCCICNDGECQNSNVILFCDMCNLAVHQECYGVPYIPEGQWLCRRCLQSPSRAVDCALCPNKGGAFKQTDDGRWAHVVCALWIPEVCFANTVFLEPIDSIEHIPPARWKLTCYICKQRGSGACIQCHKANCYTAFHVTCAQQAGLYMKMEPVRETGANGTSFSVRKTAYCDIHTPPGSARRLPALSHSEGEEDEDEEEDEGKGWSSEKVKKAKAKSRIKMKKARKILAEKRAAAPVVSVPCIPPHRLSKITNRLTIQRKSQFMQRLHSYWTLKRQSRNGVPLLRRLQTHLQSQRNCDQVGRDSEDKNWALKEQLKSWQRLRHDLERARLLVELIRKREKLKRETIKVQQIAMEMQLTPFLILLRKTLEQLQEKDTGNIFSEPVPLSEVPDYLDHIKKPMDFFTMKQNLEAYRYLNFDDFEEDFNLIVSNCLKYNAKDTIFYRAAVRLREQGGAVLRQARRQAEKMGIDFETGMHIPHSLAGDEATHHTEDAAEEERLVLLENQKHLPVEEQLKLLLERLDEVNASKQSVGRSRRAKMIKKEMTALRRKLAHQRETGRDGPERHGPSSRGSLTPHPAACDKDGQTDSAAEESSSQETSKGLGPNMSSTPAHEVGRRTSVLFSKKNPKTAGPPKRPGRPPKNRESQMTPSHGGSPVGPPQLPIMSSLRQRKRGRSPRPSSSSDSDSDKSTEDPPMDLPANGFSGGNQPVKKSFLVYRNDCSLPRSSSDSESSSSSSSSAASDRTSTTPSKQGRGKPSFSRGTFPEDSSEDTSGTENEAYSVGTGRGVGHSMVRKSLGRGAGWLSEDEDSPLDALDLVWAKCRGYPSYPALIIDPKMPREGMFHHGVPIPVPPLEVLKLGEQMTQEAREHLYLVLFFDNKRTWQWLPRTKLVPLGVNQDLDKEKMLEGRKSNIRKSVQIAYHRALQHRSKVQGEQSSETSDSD

[4] = molecular target: Bromodomain-containing protein 4 (Homo sapiens, UniProt O60885); assay: Binding affinity to human BRD4 bromodomain 1 assessed as dissociation constant up to 1 uM by BROMOscan assay; how it was run: as §1
[5] = molecular target: Transcription initiation factor TFIID subunit 1 (Homo sapiens) (UniProt P21675); assay: Binding affinity to human TAF1 bromo domain 2 assessed as dissociation constant up to 1 uM by BROMOscan assay; how it was run: as §1
Chain of Transcription initiation factor TFIID subunit 1 (Homo sapiens) (P21675 whole entry, the tested form may be a part): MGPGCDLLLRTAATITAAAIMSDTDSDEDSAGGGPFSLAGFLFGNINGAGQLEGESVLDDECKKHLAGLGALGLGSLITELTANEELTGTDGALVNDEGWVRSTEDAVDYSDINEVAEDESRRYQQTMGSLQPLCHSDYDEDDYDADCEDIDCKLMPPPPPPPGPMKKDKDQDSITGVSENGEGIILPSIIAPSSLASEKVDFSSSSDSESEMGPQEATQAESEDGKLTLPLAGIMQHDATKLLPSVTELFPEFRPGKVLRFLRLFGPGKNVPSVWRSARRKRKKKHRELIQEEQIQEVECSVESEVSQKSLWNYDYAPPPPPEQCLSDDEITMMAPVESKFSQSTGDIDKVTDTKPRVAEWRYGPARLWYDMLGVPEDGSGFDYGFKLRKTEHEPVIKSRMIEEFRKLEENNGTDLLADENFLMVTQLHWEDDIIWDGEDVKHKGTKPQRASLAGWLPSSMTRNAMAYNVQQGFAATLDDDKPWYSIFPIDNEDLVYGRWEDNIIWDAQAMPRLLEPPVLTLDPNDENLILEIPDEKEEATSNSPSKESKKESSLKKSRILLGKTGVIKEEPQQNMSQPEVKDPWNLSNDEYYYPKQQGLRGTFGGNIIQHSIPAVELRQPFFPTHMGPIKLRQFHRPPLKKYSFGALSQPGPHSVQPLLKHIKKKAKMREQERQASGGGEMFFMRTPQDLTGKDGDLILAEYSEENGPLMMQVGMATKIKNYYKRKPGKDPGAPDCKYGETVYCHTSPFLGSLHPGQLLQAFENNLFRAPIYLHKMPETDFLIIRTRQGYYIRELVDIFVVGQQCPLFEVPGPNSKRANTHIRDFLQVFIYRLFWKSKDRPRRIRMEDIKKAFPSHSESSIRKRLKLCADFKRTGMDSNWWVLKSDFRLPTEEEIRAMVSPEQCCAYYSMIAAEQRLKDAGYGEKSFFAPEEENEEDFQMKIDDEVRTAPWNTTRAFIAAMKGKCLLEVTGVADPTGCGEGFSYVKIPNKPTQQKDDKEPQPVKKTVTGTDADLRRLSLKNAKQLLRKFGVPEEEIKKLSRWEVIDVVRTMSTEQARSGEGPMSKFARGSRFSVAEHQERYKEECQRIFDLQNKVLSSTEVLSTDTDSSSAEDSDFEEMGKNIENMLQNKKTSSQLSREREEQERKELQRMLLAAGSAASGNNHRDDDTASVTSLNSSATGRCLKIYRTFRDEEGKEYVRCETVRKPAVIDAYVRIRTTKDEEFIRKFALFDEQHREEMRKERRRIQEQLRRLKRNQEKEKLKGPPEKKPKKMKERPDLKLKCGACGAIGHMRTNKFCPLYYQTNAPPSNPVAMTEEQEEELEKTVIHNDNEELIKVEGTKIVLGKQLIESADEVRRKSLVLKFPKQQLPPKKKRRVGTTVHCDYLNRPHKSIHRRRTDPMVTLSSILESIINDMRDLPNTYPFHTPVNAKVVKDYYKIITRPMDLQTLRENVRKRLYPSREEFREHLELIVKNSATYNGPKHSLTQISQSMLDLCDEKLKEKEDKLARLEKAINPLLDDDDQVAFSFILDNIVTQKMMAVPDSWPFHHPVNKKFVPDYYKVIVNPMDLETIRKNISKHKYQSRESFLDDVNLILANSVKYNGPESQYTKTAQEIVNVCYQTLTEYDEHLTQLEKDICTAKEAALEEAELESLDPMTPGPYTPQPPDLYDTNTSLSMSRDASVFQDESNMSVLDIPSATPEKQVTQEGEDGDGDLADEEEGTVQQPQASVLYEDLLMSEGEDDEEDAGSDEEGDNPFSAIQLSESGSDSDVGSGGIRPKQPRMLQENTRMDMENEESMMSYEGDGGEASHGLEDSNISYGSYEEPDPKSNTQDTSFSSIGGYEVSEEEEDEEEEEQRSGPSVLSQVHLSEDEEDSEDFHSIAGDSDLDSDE

[6] = molecular target: SWI/SNF-related matrix-associated actin-dependent regulator of chromatin subfamily A member 4 (Homo sapiens) (UniProt P51532); assay: Binding affinity to human SMARCA4 assessed as dissociation constant up to 1 uM by BROMOscan assay; how it was run: as §1
Chain of SWI/SNF-related matrix-associated actin-dependent regulator of chromatin subfamily A member 4 (Homo sapiens) (P51532 whole entry): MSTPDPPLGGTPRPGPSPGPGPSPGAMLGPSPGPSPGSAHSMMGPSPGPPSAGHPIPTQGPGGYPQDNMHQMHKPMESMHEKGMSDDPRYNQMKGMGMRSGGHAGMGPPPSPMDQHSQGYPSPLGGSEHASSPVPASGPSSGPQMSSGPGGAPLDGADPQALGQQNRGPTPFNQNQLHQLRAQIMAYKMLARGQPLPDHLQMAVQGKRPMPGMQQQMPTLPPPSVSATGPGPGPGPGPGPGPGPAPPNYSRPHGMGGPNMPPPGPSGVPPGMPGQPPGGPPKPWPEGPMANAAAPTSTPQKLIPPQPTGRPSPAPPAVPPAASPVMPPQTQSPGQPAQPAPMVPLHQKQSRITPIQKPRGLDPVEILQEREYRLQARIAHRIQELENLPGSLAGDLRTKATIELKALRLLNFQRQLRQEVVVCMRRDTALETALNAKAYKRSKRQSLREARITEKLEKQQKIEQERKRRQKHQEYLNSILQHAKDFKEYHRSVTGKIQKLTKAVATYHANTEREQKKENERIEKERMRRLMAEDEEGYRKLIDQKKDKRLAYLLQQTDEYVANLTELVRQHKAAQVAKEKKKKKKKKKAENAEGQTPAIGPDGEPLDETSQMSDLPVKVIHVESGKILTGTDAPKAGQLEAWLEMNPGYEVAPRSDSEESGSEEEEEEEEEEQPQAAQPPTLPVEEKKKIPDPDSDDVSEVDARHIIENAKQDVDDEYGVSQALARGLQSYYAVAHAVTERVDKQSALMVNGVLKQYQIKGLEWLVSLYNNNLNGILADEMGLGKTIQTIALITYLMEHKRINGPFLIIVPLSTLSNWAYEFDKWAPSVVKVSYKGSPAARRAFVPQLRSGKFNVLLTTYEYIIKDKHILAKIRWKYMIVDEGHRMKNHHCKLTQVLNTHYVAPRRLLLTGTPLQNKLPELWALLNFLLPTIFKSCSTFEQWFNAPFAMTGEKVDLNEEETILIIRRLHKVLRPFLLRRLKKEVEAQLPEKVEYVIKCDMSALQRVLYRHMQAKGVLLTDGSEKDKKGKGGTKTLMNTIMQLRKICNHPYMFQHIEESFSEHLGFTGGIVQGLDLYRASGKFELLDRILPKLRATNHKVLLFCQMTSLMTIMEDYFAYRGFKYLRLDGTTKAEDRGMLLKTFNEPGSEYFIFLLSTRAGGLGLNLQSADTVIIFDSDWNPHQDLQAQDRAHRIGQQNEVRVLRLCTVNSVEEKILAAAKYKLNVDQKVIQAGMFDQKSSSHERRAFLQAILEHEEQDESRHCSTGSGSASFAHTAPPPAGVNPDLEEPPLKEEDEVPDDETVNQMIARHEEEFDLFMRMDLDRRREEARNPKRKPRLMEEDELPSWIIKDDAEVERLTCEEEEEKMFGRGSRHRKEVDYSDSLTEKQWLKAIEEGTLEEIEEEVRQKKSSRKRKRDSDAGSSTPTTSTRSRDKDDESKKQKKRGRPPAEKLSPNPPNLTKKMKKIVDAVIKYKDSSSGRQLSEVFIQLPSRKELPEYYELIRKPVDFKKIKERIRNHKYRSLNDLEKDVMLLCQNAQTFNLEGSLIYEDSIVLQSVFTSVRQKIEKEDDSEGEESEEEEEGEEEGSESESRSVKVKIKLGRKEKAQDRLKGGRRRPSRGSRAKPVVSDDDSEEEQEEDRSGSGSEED

Chain of Bromodomain-containing protein 2 (Homo sapiens) (P25440 whole entry, looked up): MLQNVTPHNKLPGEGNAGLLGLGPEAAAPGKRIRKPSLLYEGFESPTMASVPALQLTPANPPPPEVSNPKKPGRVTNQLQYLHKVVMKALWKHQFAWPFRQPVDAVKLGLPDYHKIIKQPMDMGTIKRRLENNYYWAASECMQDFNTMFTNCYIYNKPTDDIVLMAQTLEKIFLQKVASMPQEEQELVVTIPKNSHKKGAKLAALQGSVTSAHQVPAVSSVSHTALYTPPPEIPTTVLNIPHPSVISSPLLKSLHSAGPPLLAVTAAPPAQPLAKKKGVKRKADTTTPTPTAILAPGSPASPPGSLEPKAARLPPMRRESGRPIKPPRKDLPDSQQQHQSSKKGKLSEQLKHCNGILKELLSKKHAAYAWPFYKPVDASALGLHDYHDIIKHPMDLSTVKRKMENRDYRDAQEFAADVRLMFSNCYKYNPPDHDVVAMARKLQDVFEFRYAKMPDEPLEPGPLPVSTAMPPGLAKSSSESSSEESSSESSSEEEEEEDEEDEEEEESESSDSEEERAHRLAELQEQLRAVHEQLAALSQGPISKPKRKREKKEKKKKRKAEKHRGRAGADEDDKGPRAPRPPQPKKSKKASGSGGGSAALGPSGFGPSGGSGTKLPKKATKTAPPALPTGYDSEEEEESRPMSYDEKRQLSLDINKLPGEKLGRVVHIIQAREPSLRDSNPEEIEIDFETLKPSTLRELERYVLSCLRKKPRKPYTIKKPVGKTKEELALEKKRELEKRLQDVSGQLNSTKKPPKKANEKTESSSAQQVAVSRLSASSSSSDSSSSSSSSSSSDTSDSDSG

Activity [1] | Activity [2] | Activity [3] | Activity (Peregrin (Homo sapiens)) | Activity [4] | Activity [5] | Activity [6] | Structure (SMILES)
inactive | inactive | inactive | inactive | inactive | inactive | inactive | COc1ccc2c(c1)N(CCC/C=C/c1cccc3c1N[C@H](C)CC(=O)N3)CCC2
inactive | inactive | inactive | inactive | inactive | inactive | inactive | COc1ccc2c(c1)N(CCC/C=C/c1cccc3c1N[C@@H](C)CC(=O)N3)CCC2

Reference: ChEMBL document CHEMBL5029150, “Controlling Intramolecular Interactions in the Design of Selective, High-Affinity Ligands for the CREBBP Bromodomain” (J Med Chem, 2021)
